The subject of one data set is MCF7. In words: Cytotoxicity against human MCF-7 cells upto 100 uM by lactate dehydrogenase assay. It counts as cell-based. The essentials:
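HepG2 or MCF-7 cells grown in EMEM with 2 mM L-glutamine, penicillin/streptomycin, 10% FBS at 37 °C, 5% CO2; LDH release kit per manufacturer, test concentrations up to 100 µM.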

Data set [1] relates to human topoisomerase 2alpha. In words: Selectivity ratio of IC50 for inhibition of human topoisomerase 2alpha to IC50 for inhibition of Staphylococcus aureus DNA gyrase. The format is toxicity. The following applies: read-out: Ratio IC50.
For data set [2], the system named is Staphylococcus aureus. In words: Antibacterial activity against vancomycin-resistant Staphylococcus aureus ATCC 700699 harboring GyrB […] mutant assessed as inhibition of bacterial growth by CLSI protocol based broth microdilution assay. The format is functional. In short, it runs like this:
(§1)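 Minimum inhibitory concentration by standard serial broth microdilution following CLSI guidelines. Medium was MHBII broth (22 g/L powder: beef extract, casein acid hydrolysate, starch), with MHBII agar (14 g agar per L broth). Where noted, assayed without and with efflux pump substrate phenylalanine-arginine β-naphthylamide (PAβN).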
A general note: In broth dilution the organism is exposed to a series of concentrations in liquid medium.

The subject of data set [3] is Staphylococcus aureus. The data set is described as follows: Antibacterial activity against methicillin-resistant Staphylococcus aureus ATCC 43300 harboring GyrB R144I mutant assessed as inhibition of bacterial growth by CLSI protocol based broth microdilution assay. The format is functional. In short, it runs like this: as §1
Data set [4] concerns the target DNA topoisomerase 2-alpha (Homo sapiens, UniProt P11388). In words: Inhibition of human topoisomerase 2alpha assessed as reduction in relaxation of supercoiled DNA fluorescence-based microplate reader assay. The essentials: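 Human topoisomerase IIα, 1.5 U with 0.75 µg supercoiled pNO1 plasmid, 1 mM ATP, pH 7.5 Tris/MgCl2/NaCl/DTT buffer, 37 °C 30 min. Stopped with TF buffer pH 5.0, then triplex capture on immobilized biotinylated oligonucleotide 30 min at room temperature. Dye fluorescence read (ex 485/em 537 nm). IC50 from seven concentrations, mean of three runs; etoposide control.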

The subject of data set [5] is Staphylococcus aureus. The data set is described as follows: Antibacterial activity against methicillin-resistant Staphylococcus aureus ATCC 43300 harboring GyrB T173A mutant assessed as inhibition of bacterial growth by CLSI protocol based broth microdilution assay. It counts as functional. The essentials:
as §1

The test system of data set [6] is Escherichia coli. The data set is described as follows: Ratio of MIC for Escherichia coli MG1655 harboring GyrB R136C mutant in presence of efflux pump inhibitor PAbetaN to MIC for wild type Escherichia coli MG1655 in presence of efflux pump inhibitor PAbetaN. It counts as functional.
Data set [7] is described as follows: Genotoxicity in CHO-K1 cells upto 62 uM by in presence of rat liver S9 fraction invitro micronucleus test. The format is subcellular, Cricetulus griseus. The note with it: chinese hamster.
The test system of data set [8] is Staphylococcus aureus. In words: Ratio of MIC for vancomycin-resistant Staphylococcus aureus ATCC 700699 harboring GyrB R144I mutant to MIC for vancomycin-resistant wild type Staphylococcus aureus ATCC 700699. It counts as functional.
For a further data set, the system named is Enterococcus faecalis. In words: Antibacterial activity against Enterococcus faecalis ATCC 29212 assessed as inhibition of bacterial growth by CLSI protocol based broth microdilution assay. The format is functional.
For data set [9], the system named is Escherichia coli. In words: Antibacterial activity against Escherichia coli ATCC 25922 assessed as inhibition of bacterial growth by CLSI protocol based broth microdilution assay. It counts as functional.

These results are taken from ChEMBL document CHEMBL4813947, “New dual ATP-competitive inhibitors of bacterial DNA gyrase and topoisomerase IV active against ESKAPE pathogens” (Eur J Med Chem, 2021).

Molecules are shown by their SMILES. Values after ≈ are worked out from the molar mass of the structure shown.

The term MIC denotes the smallest concentration in the dilution series that meets the test's criterion for growth inhibition.

Sequence of DNA topoisomerase 2-alpha (P11388 whole entry): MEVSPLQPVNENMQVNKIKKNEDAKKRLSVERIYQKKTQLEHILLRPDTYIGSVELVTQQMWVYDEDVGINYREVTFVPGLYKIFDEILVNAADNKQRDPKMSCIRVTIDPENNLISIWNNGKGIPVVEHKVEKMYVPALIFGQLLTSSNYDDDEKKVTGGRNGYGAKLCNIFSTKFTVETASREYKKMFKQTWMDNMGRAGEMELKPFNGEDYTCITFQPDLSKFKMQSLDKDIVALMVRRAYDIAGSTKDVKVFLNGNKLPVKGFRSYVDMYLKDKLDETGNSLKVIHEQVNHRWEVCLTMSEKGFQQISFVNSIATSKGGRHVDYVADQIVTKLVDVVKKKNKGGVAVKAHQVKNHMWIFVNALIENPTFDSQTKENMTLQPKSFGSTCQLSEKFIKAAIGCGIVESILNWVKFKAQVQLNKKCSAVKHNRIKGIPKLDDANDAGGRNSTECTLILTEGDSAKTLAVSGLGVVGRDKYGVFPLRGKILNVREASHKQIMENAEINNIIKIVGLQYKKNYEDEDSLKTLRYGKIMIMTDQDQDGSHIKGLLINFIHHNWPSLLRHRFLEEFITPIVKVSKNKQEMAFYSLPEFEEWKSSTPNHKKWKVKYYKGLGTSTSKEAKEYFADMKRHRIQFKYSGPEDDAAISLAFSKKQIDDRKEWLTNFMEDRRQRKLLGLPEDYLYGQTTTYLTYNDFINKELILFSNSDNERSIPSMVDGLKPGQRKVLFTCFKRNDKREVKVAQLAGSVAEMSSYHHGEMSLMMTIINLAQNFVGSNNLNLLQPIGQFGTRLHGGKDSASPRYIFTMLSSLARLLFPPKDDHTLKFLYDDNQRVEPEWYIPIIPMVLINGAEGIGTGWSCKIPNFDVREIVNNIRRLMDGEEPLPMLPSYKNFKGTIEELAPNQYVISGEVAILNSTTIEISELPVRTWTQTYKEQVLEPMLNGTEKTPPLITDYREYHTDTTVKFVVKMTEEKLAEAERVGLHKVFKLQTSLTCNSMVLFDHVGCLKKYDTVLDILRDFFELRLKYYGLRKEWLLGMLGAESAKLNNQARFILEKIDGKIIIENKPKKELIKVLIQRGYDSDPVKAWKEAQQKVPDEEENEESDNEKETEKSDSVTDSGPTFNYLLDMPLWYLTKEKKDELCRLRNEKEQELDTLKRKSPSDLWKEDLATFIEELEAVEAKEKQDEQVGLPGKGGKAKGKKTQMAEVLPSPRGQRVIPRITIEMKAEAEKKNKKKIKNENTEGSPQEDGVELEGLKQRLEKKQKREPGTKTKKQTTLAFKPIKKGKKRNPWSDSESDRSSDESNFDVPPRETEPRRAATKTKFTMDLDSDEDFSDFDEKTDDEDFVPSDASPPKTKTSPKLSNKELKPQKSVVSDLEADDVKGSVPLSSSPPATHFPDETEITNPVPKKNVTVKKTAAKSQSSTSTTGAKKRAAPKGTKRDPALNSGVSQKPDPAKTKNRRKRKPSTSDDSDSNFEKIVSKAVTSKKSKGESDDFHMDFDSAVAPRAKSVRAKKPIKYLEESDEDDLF

With `Cc1[nH]c(C(=O)Nc2nc3c(OCc4ccsc4)cc(C(=O)O)cc3s2)c(Cl)c1Cl`, the Activity entry (in the data set with MCF7; in [7]) was “Non-Toxic” in each case. For the same molecule, the selectivity ratio in data set [1] was 450. Further, the MIC with Staphylococcus aureus [2] worked out at 0.0625 µg/mL (≈ 0.13 µM); in the data set with Staphylococcus aureus [3] it was 0.25 µg/mL (≈ 0.518 µM); in the data set with Staphylococcus aureus [5], 0.125 µg/mL (≈ 0.259 µM); with Enterococcus faecalis, 0.0156 µg/mL (≈ 0.0323 µM); in the data set on Escherichia coli [9], 4 µg/mL (≈ 8.29 µM). Besides, the INH in data set [4] was 45 µM. The Ratio with Escherichia coli [6] amounted to 8; in the data set with Staphylococcus aureus [8], 2.
